Data as given in ChEMBL document CHEMBL1144665, “Benzyl ether-linked glucuronide derivative of 10-hydroxycamptothecin designed for selective camptothecin-based anticancer therapy” (J Med Chem, 2008).
Values after ≈ are worked out from the molar mass of the structure shown.

Experiments:
COLO 205 [1] = assay: Cytotoxicity against human Colo 205 cells assessed as inhibition of [3H]thymidine after 48 hrs; assay type: functional, cell-based
Outline: (§1)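 Exponentially growing cells, 5 × 10³/well in RPMI with 10% bovine serum and penicillin/streptomycin, 37 °C, 5% CO₂, exposed to a range of drug concentrations (DMSO final ≤0.5%; vehicle controls). After 48 h, 12 h [³H]thymidine pulse (1 µCi/well); trypsinized cells counted for radioactivity. Triplicate wells, 1–3 experiments; IC50 interpolated from log dose–response curves.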

[2] = Aqueous solubility in phosphate buffer at pH 4.0; assay type: physicochemical
Outline: (§2)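 Excess solid equilibrated in 100 mM phosphate buffer (pH 4.0 or 7.0) at 25 °C for 24 h. Filtered through 0.2 µm, diluted in mobile phase and quantified by HPLC with fluorescence detection against calibration curves. Single determination.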

[3] = Cytotoxicity against human H298 cells assessed as inhibition of [3H]thymidine after 48 hrs; assay type: functional, cell-based; outline: as §1
HT-29 [4] = assay: Cytotoxicity against human HT29 cells assessed as inhibition of [3H]thymidine after 48 hrs; assay type: functional, cell-based; outline: as §1
[5] = Aqueous solubility in phosphate buffer at pH 7.0; assay type: physicochemical; outline: as §2
HepG2 [6] = assay: Cytotoxicity against human HepG2 cells assessed as inhibition of [3H]thymidine after 48 hrs; assay type: functional, cell-based; outline: as §1
Escherichia coli [7] = assay: Activity of Escherichia coli beta-glucuronidase
Outline: (§3)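 Prodrug at various concentrations incubated with 0.125 µg/mL E. coli β-glucuronidase, pH 7.0, 37 °C, 20 min; stopped with ice-cold MeOH to precipitate protein. Substrate and released 10-hydroxycamptothecin quantified by reversed-phase HPLC with fluorescence detection (ex 397, em 482 nm) against standard calibration curves; Km, Vmax and Vmax/Km derived.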

Escherichia coli [8] = assay: Ratio of […] of Escherichia coli beta-glucuronidase; outline: as §3
HepG2 [9] = assay: Cytotoxicity against human HepG2 cells assessed as inhibition of [3H]thymidine in presence of beta-glucuronidase after 48 hrs; assay type: functional, cell-based
Outline: (§4)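 As the plain [³H]thymidine assay (5 × 10³ cells/well, RPMI/10% serum, 48 h exposure, then 12 h 1 µCi/well pulse, scintillation counting), but β-glucuronidase (5 µg/mL; 1 µg/well) added together with drug. Triplicate wells, 1–3 experiments; IC50 interpolated from log dose–response curves.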

Plasma = assay: Stability in 95% human plasma; assay type: ADME, cell-free
Outline: (§5)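 Incubated in 95% human plasma at 37 °C up to 6 h. Aliquots neutralized with 12 mM phosphoric acid, extracted three times with ethyl acetate, dried, redissolved in mobile phase, filtered and analysed by reversed-phase HPLC with fluorescence detection.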

COLO 205 [10] = assay: Cytotoxicity against human Colo 205 cells assessed as inhibition of [3H]thymidine in presence of beta-glucuronidase after 48 hrs; assay type: functional, cell-based; outline: as §4
HT-29 [11] = assay: Cytotoxicity against human HT29 cells assessed as inhibition of [3H]thymidine in presence of beta-glucuronidase after 48 hrs; assay type: functional, cell-based; outline: as §4
[12] = Cytotoxicity against human H298 cells assessed as inhibition of [3H]thymidine in presence of beta-glucuronidase after 48 hrs; assay type: functional, cell-based; outline: as §4
[13] = Prodrug hydrolysis by Escherichia coli beta-glucuronidase assessed as release of 10-hydroxycamptothecin at pH 7.0; assay type: ADME; parameters: scale not given: the % may be the effect or the level left; details: buffer
Outline: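 Substrate incubated with E. coli β-glucuronidase (0.1 µg/mL) in pH 7.0 phosphate buffer at 37 °C. Aliquots taken over time; substrate and released 10-hydroxycamptothecin quantified by fluorescence-detected reversed-phase HPLC. Triplicate determinations.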

[14] = Stability in human plasma assessed as degradation after 10 mins; assay type: ADME, cell-free; details: read-out: Activity; outline: as §5

| SMILES | IC50 (COLO 205 [1]) [µM] | solubility [2] [µM] | IC50 [3] [µM] | IC50 (HT-29 [4]) [µM] | solubility ([5]; buffer) [µM] | IC50 (HepG2 [6]) [µM] | Km (Escherichia coli [7]) [µM] | Vmax (Escherichia coli [7]) [µM/min] | Ratio (Escherichia coli [8]) [min⁻¹] | IC50 (HepG2 [9]) [µM] | Stability (Plasma) | IC50 (COLO 205 [10]) [µM] | IC50 (HT-29 [11]) [µM] | solubility ([5]; phosphate buffer, read-out: Solubility) [µM] | IC50 [12] [µM] | Activity [13] [%] | metabolised at 10 min [14] [%] |
| --- | --- | --- | --- | --- | --- | --- | --- | --- | --- | --- | --- | --- | --- | --- | --- | --- | --- |
| CC[C@@]1(O)C(=O)OCc2c1cc1n(c2=O)Cc2cc3cc(O)ccc3nc2-1 [HYDROXYCAMPTOTHECIN] | 0.0091 | 13.7 (≈ 4.99 µg/mL) | 0.0069 | 0.0088 | 137 (≈ 49.9 µg/mL) | 0.0054 | – | – | – | – | – | – | – | – | – | – | – |
| CC[C@@]1(O)C(=O)OCc2c1cc1n(c2=O)Cc2cc3c(NC(=O)OCc4ccc(O[C@@H]5O[C@H](C(=O)O)[C@@H](O)[C@H](O)[C@H]5O)cc4)cccc3nc2-1 | – | – | – | – | – | – | 30 | 0.86 | 0.03 | – | – | – | – | – | – | – | – |
| CC[C@@]1(O)C(=O)OCc2c1cc1n(c2=O)Cc2cc3cc(OCc4ccc(O[C@@H]5O[C@H](C(=O)O)[C@@H](O)[C@H](O)[C@H]5O)c([N+](=O)[O-])c4)ccc3nc2-1 | 0.0942 | 1100 (≈ 761 µg/mL) | 0.0911 | 0.0978 | – | 0.0565 | 0.18 | 2.7 | 15 | 0.0066 | Stable | 0.0102 | 0.01 | 2600 (≈ 1800 µg/mL) | 0.0111 | > 50 | – |
| CC[C@@]1(O)C(=O)OCc2c1cc1n(c2=O)Cc2cc3cc(OC(=O)OCc4ccc(O[C@@H]5O[C@H](C(=O)OC)[C@@H](O)[C@H](O)[C@H]5O)cc4)ccc3nc2-1 | – | – | – | – | – | – | – | – | – | – | – | – | – | – | – | – | 70 |
